In brackets after ≈: the same amount, converted by molar mass. Entries after “also recorded” stand apart in the source; their conditions may differ.
How the values were obtained:
[1] = system: CEM cells; experiment: Cell proliferation assay: rescue of CEM cells from gemcitabine; format: cell-based, human; conditions: CEM cells treated with gemcitabine with and without DI-87
In short: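 CEM cells plated at 1×10^3 cells/well, exposed to increasing gemcitabine concentrations (up to 10 μM) with or without 1 μM test compound for 72 hr. Viability read by CellTiter-Glo luminescence after 5 min at room temperature.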

[2] = target: bovine serum albumin (BSA) (Bos taurus, UniProt P02769); experiment: Protein binding assessed by IC50 of dCK inhibitor in presence of BSA; format: in vitro ADME; conditions: 25 and 50 mg/mL BSA
Sequence of bovine serum albumin (BSA) (P02769 25-607): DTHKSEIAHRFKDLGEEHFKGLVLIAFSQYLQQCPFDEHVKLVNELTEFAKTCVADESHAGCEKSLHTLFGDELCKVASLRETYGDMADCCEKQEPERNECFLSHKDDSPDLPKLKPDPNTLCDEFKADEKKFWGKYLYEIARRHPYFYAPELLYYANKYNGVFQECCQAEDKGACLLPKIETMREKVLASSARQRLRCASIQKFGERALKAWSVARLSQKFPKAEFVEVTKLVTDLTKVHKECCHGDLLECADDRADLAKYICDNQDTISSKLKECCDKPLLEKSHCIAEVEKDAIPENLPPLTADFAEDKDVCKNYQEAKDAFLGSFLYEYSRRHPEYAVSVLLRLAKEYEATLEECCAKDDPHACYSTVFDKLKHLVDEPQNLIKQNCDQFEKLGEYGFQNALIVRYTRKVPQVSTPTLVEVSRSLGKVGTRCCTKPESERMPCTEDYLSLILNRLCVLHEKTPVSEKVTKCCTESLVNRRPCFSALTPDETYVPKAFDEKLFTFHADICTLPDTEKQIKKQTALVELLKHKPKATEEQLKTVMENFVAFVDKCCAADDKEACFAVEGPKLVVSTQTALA
In short: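 IC50 was compared between the two BSA levels, with duplicate determinations (n=2) reported as mean±SD.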

[3] = format: in vivo, NSG mice
In short: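 Female NSG mice with subcutaneous CEM xenografts (from 50 mm3) given oral gavage at 10, 25 or 50 mg/kg in PEG-200:Transcutol:Labrasol:Tween-80 (5:3:1:1). One terminal plasma and tumor sample per mouse at 1, 3, 6, 9 and 24 h (n=5 per time point). Methanol extraction with internal standard, LC-MS/MS-MRM. Population model with gut depot, plasma and tumor compartments (ADVAN6, TRANS1), exponential inter-subject error and actual tumor volumes.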

[4] = target: dCK (Homo sapiens, UniProt P27707); experiment: dCK activity in CEM tumors by [18F]CFA MicroPET/CT, PK-PD model; format: in vivo, NSG mice
Sequence of dCK (P27707 whole entry): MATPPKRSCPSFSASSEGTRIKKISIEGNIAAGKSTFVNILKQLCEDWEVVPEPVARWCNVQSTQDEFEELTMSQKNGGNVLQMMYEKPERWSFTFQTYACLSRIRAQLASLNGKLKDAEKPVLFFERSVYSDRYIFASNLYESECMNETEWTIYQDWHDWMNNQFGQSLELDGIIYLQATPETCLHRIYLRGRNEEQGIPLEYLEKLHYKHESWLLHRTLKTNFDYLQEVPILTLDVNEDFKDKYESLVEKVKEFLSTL
In short: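 Male NSG mice bearing subcutaneous CEM tumors (250 mm3) received a single oral dose (5, 10 or 25 mg/kg) in lipid/surfactant vehicle, one time point per mouse (N=4 per time point). Mice were anesthetized and given 740 kBq [18F]CFA i.v. 3 h before imaging. MicroPET/CT acquisition ran 10 min with MAP reconstruction, co-registered CT and manual 3D tumor regions of interest. Modelled tumor concentrations were linked to the effect compartment; linear, Emax and sigmoid Emax fits were compared.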

[5] = system: CEM tumor xenografts; experiment: Growth inhibition of CEM tumor xenografts, DI-87 with thymidine, PK-PD model; format: in vivo; conditions: for Tumor growth, single agent: agent given alone
In short: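 NSG mice (8–12 weeks) carried subcutaneous CEM xenografts (2 × 10^6 cells, PBS/matrigel 50/50). Dosing began at 50 mm3: oral gavage QD or BID for 16–18 days (PEG-200:Transcutol:Labrasol:Tween-80, 5:3:1:1), plus thymidine 2 g/kg i.p. BID in saline. Controls: thymidine alone, compound plus saline, vehicle plus saline. Tumor size tracked (n=5). An Emax indirect-response PD model was linked to population PK tumor concentrations.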

[6] = oral 10, 25, 50 mg/kg, plasma-tumor population PK model
[7] = plasma-tumor population PK model
[8] = sigmoid Emax indirect response model

## COc1ccc(-c2nc([C@@H](C)Sc3nc(N)cc(N)n3)c(C)s2)cc1OCCN1CCOCC1 [DI-87, (R)-2-((1-(2-(4-methoxy-3-(2-morpholinoethoxy)phenyl)-5-methylthiazol-4-yl)ethyl)thio)pyrimidine-4,6-diamine]
[1]
  Prevention of gemcitabine cytotoxicity: fully prevented cytotoxicity following gemcitabine treatment
[2]
  Protein binding (IC50 in presence of BSA): low protein binding; also recorded: retained its potency in the presence of albumin
[2]; listed as (R)-DI-87
  Protein binding (IC50 in presence of BSA): comparatively lower than its predecessor
[3]; 0.693/(CL/V)
  Half-life (plasma): 4.2 h
[3]; female, NSG, mouse, plasma, oral, Half-life (plasma), 0.693/(CL/V)
  half-life: 240 min
[3]; fixed to the estimate from the plasma PK model
  KA (absorption constant): 0.66 (FIXED) hr
[3]; oral 10, 25, 50 mg/kg, CEM tumor
  Time of peak tumor concentration: 3 to 9 h
[3]; [6]
  CL: 0.46 L/h/kg
  V (plasma volume of distribution): 2.78 L/kg
[3]; [7]
  Q (intercompartmental clearance plasma-tumor): 4.5 mL/h/kg
  Scalar: 3.69
[4]
  EC50: 617 nM
[4]; [8]
  Gamma (Hill coefficient), DCK inhibition PK-PD model: 58.6
  Kin, DCK inhibition PK-PD model: 0.76
  Kout, DCK inhibition PK-PD model: 0.12
[4]; sigmoid Emax indirect response model, linked to tumor concentrations
  Emax, DCK inhibition PK-PD model: 1.20
[4]; single oral dose 5 mg/kg
  dCK inhibition (PET): minimal dCK inhibition with rapid recovery
[4]; single oral dose 10 mg/kg
  dCK inhibition (PET): full inhibition with recovery initiating at the 12 hr time point
[4]; single oral dose 25 mg/kg
  Earliest time of full dCK inhibition (PET): 3 h
  Time to full recovery of dCK enzyme activity (PET): ≤ 36 h
[5]; DI-87 25 mg/kg BID oral with thymidine 2 g/kg i.p. BID, 25 mg/kg
  Tumor growth inhibition: Near complete growth inhibition; also recorded: maximal tumor growth inhibition
[5]; Emax indirect response model, DI-87 with i.p. thymidine
  Emax, Growth Inhibition PK-PD Model: 1.06
[5]; Mus musculus, ip, read-out: EC50, Growth Inhibition PK-PD Model
  EC50: 3.63 µg/mL (≈ 7.22 µM)
[5]; data not shown
  Tumor growth, single agent: tumor growth curves similar to the control; also recorded: essentially no ability to inhibit growth
[5]; single agent, higher doses, data not shown
  Tolerability as a single agent: well tolerated at higher doses

## Cc1cn([C@H]2C[C@H](O)[C@@H](CO)O2)c(=O)[nH]c1=O [thymidine, reference compound]
[5]; data not shown
  Tumor growth, single agent: tumor growth curves similar to the control

— article PMC6981055 (Biochemical pharmacology, 2019)
